KCNQ1 inh – blocks the human KCNQ1 potassium channel. P51787. CHO-K1 KCNQ1, FluxOR thallium flux fluorescence; active compounds read high. B-score at 10 µM. actives 1.3% (n = 310,000);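 active means compounds whose thallium flux B-score, printed positive for inhibition, exceeds three library SD while starting fluorescence stays within three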;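 further: channel opened by potassium depolarization with thallium stimulus after 20 min compound exposure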
Target sequence (P51787 whole entry, looked up): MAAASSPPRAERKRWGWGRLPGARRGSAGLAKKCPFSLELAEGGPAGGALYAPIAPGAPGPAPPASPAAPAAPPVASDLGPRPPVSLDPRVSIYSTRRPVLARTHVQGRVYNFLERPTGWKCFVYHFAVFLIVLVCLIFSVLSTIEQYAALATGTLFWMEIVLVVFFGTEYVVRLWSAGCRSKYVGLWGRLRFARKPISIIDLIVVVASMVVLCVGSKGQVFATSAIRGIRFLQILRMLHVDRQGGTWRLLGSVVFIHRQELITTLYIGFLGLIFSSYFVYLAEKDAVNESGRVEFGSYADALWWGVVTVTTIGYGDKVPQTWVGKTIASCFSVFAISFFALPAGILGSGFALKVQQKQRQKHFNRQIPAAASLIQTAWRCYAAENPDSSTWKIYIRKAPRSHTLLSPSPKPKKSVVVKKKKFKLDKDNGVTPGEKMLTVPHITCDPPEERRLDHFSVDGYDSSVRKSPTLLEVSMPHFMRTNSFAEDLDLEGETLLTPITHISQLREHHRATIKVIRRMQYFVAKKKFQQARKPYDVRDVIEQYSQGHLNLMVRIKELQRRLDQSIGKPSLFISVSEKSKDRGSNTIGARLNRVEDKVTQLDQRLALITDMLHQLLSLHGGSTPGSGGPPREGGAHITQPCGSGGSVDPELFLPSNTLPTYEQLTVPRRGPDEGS
KCNQ1 pot – potentiators or activators of human KCNQ1 potassium channel; P51787; CHO-K1 KCNQ1, thallium flux FluxOR fluorescence; active compounds read high; B-score at 10 µM; actives 0.35% (n = 310,000); AID 2648;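 active means fluorescence ratio B-score, a plate-corrected score, at least three library SD, with initial intensity B-score within 5 SD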
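System: Stable KCNQ1 CHO-K1 line | Incubation: 90 min dye loading and 20 min compound exposure, both at room temperature | Measure: Ratio B score | Medium: Assay buffer for compound exposure, DMSO matched across wells | Compound dosing: Single-concentration screen | Probe or stimulus: K+/Tl+ depolarizing stimulus | Measured by: Kinetic FluxOR fluorescence, 10 s baseline plus 110 s post-stimulus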
KCNK3 inh – human KCNK3 channel inhibition, primary screen; O14649; actives 0.84% (n = 340,000); AID 602410; CHO-KCNK3 thallium flux, FluxOR fluorescence; active compounds read low; B-score at 10 µM;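 active means B-score under library mean minus 4 SD, starting fluorescence ratio at most library mean plus 5 SD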;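 further: more negative B-score means stronger inhibition of thallium flux through KCNK3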
KCNK9 inh – blocks the human KCNK9 two-pore domain potassium channel. B-score at 10 µM. actives 1.2% (n = 310,000). AID 488922. HEK293 KCNK9, FluxOR thallium flux fluorescence; active compounds read low;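 active means ratio B-score over 3 SD below the library mean, with starting fluorescence within 5 SD of its mean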;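 further: negative B-score means less thallium flux so channel inhibition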
hERG protect – hERG (human) protection from proarrhythmic block; Q12809; CHO-hERG, FluxOR thallium flux, dofetilide IC70 present; activation (rescue from dofetilide block), less the hit threshold, % at 10 µM; actives 0.51% (n = 310,000); AID 1511;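 active means activation above the mean of controls blocked by dofetilide plus 5 SD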;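 further: thallium influx through hERG after potassium depolarization seen as dye fluorescence rise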
KCNK3 inh conf – human KCNK3 channel inhibition, confirmation assay | shares compounds with KCNK3 inh | CHO-KCNK3 thallium flux, FluxOR fluorescence; 0% buffer, 100% carvedilol maximal block | ratio percent of control, % at 10 µM | actives 99% (n = 2,400);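 active means ratio percent of control, averaged over triplicates, above buffer control mean plus 5 SD, cut at about 64% in these data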;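 further: ratio is the fluorescence rise from min to max over baseline after thallium stimulus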
KCNK3 noninduced – KCNK3 inhibitor counter-screen hit in non-induced cells; shares compounds with KCNK3 inh; non-induced KCNK3 parental cells, FluxOR thallium flux; active compounds read low; thallium flux ratio (lower = more inhibition) at 10 µM; actives 40% (n = 2,400); AID 651747;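 active means thallium flux ratio, averaged over three wells, more than 5 SD below the buffer control mean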;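 further: host cells are CHO cells without KCNK3 induction; ratio is peak minus trough fluorescence over baseline then normalized to buffer controls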
Numbers without * were called inactive; i = inactive; x = no result shown. In the library only some 3.1% were active in any assay of this set; here they are far more common.

SMILES	KCNQ1 inh	KCNQ1 pot	KCNK3 inh	KCNK9 inh	hERG protect	KCNK3 inh conf	KCNK3 noninduced
Cc1cccc(OCC(=O)Nc2ccc(S(=O)(=O)N3CCCC3)cc2)c1	i	i	i	i	-13.9	x	x
CCCCCSc1nc(N2CCOCC2)c2c(c1C#N)CC(C)(C)OC2	i	i	-9.01*	i	-9.6	104.7*	0.145*
C=CCOc1ccc(C(=O)n2cc(C(=O)OC)c3ccccc32)cc1	i	i	-9.28*	i	-1.8	113.7*	i
O=C(CN1CCN(CCN2C(=O)c3cccc4cccc(c34)C2=O)CC1)c1ccc(F)cc1	i	i	i	i	-4.5	x	x
CCOc1cc(/C=C/C(=O)c2ccc(OC)c(CN3CCOCC3)c2)cc(Br)c1O	i	i	i	i	-12.4	x	x
COc1cc(OC)cc(C(=O)N[C@H](C(=O)Nc2nc(-c3ccc(F)c(F)c3)cs2)C(C)C)c1	i	i	-10.9*	i	-6.4	100.0*	i
Cc1ccccc1NC(=S)N1CCN(c2ccccc2)CC1	i	i	i	i	-1.9	x	x
CCCc1cc(=O)[nH]c2nnc(SCC(=O)N3CC(C)OC(C)C3)n12 (stereo not given)	i	i	i	i	-15.3	x	x
O=C(COc1cccc2cccnc12)N/N=C/c1cccn1-c1ccc(F)cc1	i	i	-8.71*	i	-21.5	108.3*	i
Cc1nonc1C1CCCN1Cc1cn[nH]c1-c1ccc(-c2ccccc2)cc1 (stereo not given)	i	i	-8.89*	-7.03*	-9.6	102.3*	i
COc1cccc(NC(=O)CN(C)C(=O)/C=C/c2cn(-c3ccccc3)nc2-c2ccc(C)cc2)c1	10*	i	-8.7*	i	-28.3	92.0*	i
O=C(N1CCCC1)C12CC3CCC(CC(C3)C1)C2	i	i	-11.7*	i	-10.9	85.7*	i
C=CCc1cccc(/C=N/NC(=O)c2ccccc2OC)c1O	i	i	-9.49*	-7.68*	-10.7	94.3*	i
O=C1OC(c2ccccc2)(c2ccccc2)c2ccccc21	x	x	-12.5*	x	x	107.0*	i
CC[C@]12c3[nH]c4ccccc4c3CCN1C(=O)C(CC(=O)NCCC1=CCCCC1)C[C@@H]2C(=O)N1CCN(C(=O)C2CC2)CC1 (stereo not given in full)	x	x	i	x	x	x	x
CCOc1ccc(/C=N/NC(=O)Cc2csc(Nc3cccc(C(F)(F)F)c3)n2)cc1	i	i	-10.6*	i	-3.8	105.7*	i
COc1ccc(-c2ccc(CCC(=O)O)n2CC2CCCO2)cc1 (stereo not given)	i	i	i	i	-7.1	x	x
Cc1ccc2cc(CN(CC(C)C)S(=O)(=O)c3cccc4nonc34)c(=O)[nH]c2c1	i	i	i	i	-13.4	x	x
O=C(Nc1cccc(-c2nc3ccccc3c(=O)o2)c1)c1ccccc1	i	i	-8.71*	i	-0.3	107.7*	0.159*
COc1ccc(/C(C)=N/N2C(=O)c3ccccc3NC2c2ccc(O)c(OC)c2)cc1 (stereo not given)	i	i	-9.26*	i	-12.1	99.3*	i
O=c1[nH]c(CN2CCCCC2)nc2c1C1(CCCCC1)Cc1ccccc1-2	i	i	i	i	-3.1	x	x
O=C(/C=C/Nc1ccc(Oc2ccccc2Cl)cc1)c1ccco1	i	i	-13.6*	i	-8.8	107.3*	i
CCN(C(=O)C1CCCN(c2ncnc3c2nc2n3CCCCC2)C1)c1cccc(Cl)c1 (stereo not given)	i	i	-12.1*	i	-17.3	89.0*	i
COc1ccccc1-c1cc(C(=O)N/N=C/c2cccs2)c2ccccc2n1	i	i	-9.43*	i	-6.5	109.3*	i
COc1ccc(N2CCN(C(=O)CCC(=O)N3Cc4ccccc4Oc4ncccc43)CC2)cc1	i	i	i	i	-6.0	x	x
SMILES	KCNQ1 inh	KCNQ1 pot	KCNK3 inh	KCNK9 inh	hERG protect	KCNK3 inh conf	KCNK3 noninduced
O=C(CC(c1ccccc1)c1ccccc1O)NCc1ccccc1 (stereo not given)	i	i	-8.84*	i	-7.0	95.3*	i
CCN(CC)C(=O)c1ccc(-c2nnc(OC)c3ccccc23)cc1	i	i	i	i	-10.1	x	x
CC(CS(=O)(=O)c1ccccc1[N+](=O)[O-])N1CCOCC1 (stereo not given)	i	i	-9.13*	i	-2.9	84.0*	i
O=C(N/N=C/c1cccc(Oc2ccccc2)c1)c1cccc(O)c1	i	i	-12.9*	i	-27.3	131.0*	0.12*
COc1ccc(C(=O)Nc2cccc3nc(C)ccc23)cc1OC	i	i	i	i	-5.0	x	x
CC(C)Oc1cccc(C(=O)C2CCCN(Cc3ccc4nonc4c3)C2)c1 (stereo not given)	i	i	-11.6*	i	-9.2	127.0*	0.141*
Cc1ccccc1-n1nnnc1SCC(=O)NCC1CCCO1 (stereo not given)	i	i	i	i	-8.1	x	x
CNC(=O)c1ccc(NC(=O)C2CCN(c3ncnc4sc(C)c(C)c34)CC2)cc1	i	i	i	i	0.5	x	x
CCOC(=O)c1c(NC(=O)c2ccco2)sc2c1CCCCC2	i	i	i	i	2.5	x	x
O=C(CCOc1ccccc1)Nc1ccc([N+](=O)[O-])cc1	i	i	i	i	-4.8	x	x
CCCCCCCc1nc2c(=O)n(C)c3ccccc3c2o1	i	i	i	i	-13.3	x	x
CCc1ccc(-c2cc(C)no2)cc1S(=O)(=O)NCc1ccccc1OC	i	i	-11.4*	i	-9.7	97.7*	i
Cc1cccn2c(=O)c(/C=C(\C#N)C(N)=O)c(N3CCN(c4cccc(Cl)c4)CC3)nc12	i	i	-10.2*	-7.22*	-5.0	102.0*	i
CCOC(=O)c1cc(-c2ccco2)nc2c1c(C)nn2-c1ccccc1	i	i	-9.37*	i	-6.4	93.0*	i
O=C(CNC(=O)c1nc[nH]c1C(=O)N1CCN(c2ccccc2)CC1)OCc1ccccc1	i	i	i	i	-11.3	x	x
COc1cc(/C=C2\C(=O)N(c3ccccc3)N=C2C)ccc1Oc1ccc([N+](=O)[O-])cc1[N+](=O)[O-]	x	x	i	x	x	x	x
COc1cc(OC)cc(C(=O)N[C@H](C(=O)Nc2ccc(F)cc2F)C(C)C)c1	i	i	i	i	-6.7	x	x
Nc1c(C(=O)Nc2ccccc2Cl)nnn1-c1ccc2c(c1)OCCO2	i	i	i	i	-4.8	x	x
Nc1nc(COC(=O)C2CC(=O)N(CCc3ccccc3)C2)nc(Nc2ccccc2)n1 (stereo not given)	x	x	i	x	x	x	x
